In brackets after ≈: the same amount, converted by molar mass.
What was measured:
[1] = system: Escherichia coli; experiment: Antibacterial activity against Escherichia coli ATCC 15224 at 40 mg/mL after 24 hrs by disc diffusion method; format: functional; conditions: ATCC 15224, 24 h, read-out: DIZ
In short: (§1)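 Disc diffusion. Strains grown in nutrient broth at 37 °C for 24 h. 1% culture (about 10^6 CFU/mL) mixed into nutrient agar at 45 °C and poured. 4 mm paper discs received compound at 40 mg/mL stock in DMSO; final concentrations tested were […]. DMSO served as negative control, roxithromycin and cefixime as positive controls. Triplicate plates incubated at 37 °C for 24 h. Complete-inhibition zone diameter (mm) recorded as the mean of 3.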

[2] = system: Staphylococcus aureus; experiment: Antibacterial activity against Staphylococcus aureus ATCC 6538 at 40 mg/mL after 24 hrs by disc diffusion method; format: functional; conditions: ATCC 6538, 24 h, read-out: DIZ; in short: as §1
[3] = system: Klebsiella aerogenes; experiment: Antibacterial activity against Enterobacter aerogenes ATCC 13048 at 40 mg/mL after 24 hrs by disc diffusion method; format: functional; conditions: ATCC 13048, 24 h, read-out: DIZ; in short: as §1
[4] = system: Salmonella typhimurium; experiment: Antibacterial activity against Salmonella typhimurium ATCC 14028 at 40 mg/mL after 24 hrs by disc diffusion method; format: functional, Salmonella enterica subsp. enterica serovar Typhimurium; conditions: Salmonella enterica, ATCC 14028, 24 h; read-out: DIZ; in short: as §1
[5] = system: Bordetella bronchiseptica; experiment: Antibacterial activity against Bordetella bronchiseptica ATCC 4617 at 40 mg/mL after 24 hrs by disc diffusion method; format: functional; conditions: ATCC 4617, 24 h, read-out: DIZ; in short: as §1
[6] = system: Bacillus spizizenii; experiment: Antibacterial activity against Bacillus subtilis ATCC 6633 at 40 mg/mL after 24 hrs by disc diffusion method; format: functional; conditions: ATCC 6633, 24 h, read-out: DIZ; in short: as §1
[7] = system: Artemia salina; experiment: Cytotoxicity in brine shrimp assessed as mortality after 24 hrs; format: functional; conditions: read-out: LD50 (the source's name)
[8] = system: Aspergillus niger; experiment: Antifungal activity against Aspergillus niger FCBP 0198 at 40 mg/mL after 7 days by disc diffusion method; format: functional; conditions: FCBP 0198, 168 h, read-out: DIZ
In short: (§2)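 Disc diffusion on SDA. Fungi cultured at 28 °C for 24 h. 4 mm discs received compound at 40 mg/mL stock in DMSO. DMSO served as negative control, terbinafine as positive control. Plates incubated at 28 °C for 7 days. Growth diameter (mm) measured and inhibition calculated against the negative control. MIC taken as the lowest concentration with no growth.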

[9] = system: Aspergillus fumigatus; experiment: Antifungal activity against Aspergillus fumigatus FCBP 66 at 40 mg/mL after 7 days by disc diffusion method; format: functional; conditions: FCBP 66, 168 h, read-out: DIZ; in short: as §2
[10] = system: Aspergillus flavus; experiment: Antifungal activity against Aspergillus flavus FCBP 0064 at 40 mg/mL after 7 days by disc diffusion method; format: functional; conditions: FCBP 0064, 168 h, read-out: DIZ; in short: as §2
[11] = system: Mucor; experiment: Antifungal activity against Mucor FCBP 0400 at 40 mg/mL after 7 days by disc diffusion method; format: functional; conditions: FCBP 0400, 168 h, read-out: DIZ; in short: as §2
[12] = system: Agrobacterium tumefaciens; experiment: Antitumor activity against Agrobacterium tumefaciens -induced tumor at 1000 ug/ml after 21 days by potato disc bioassay technique; format: functional
In short: (§3)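 Potato disc assay with 48 h culture of A. tumefaciens At-10. Inoculum contained compound at […]. Red-skinned potatoes sterilized in 0.1% HgCl2; 8 mm × 4 mm discs placed ten per 1.5% agar plate, […] each. Incubated at 28 °C in the dark for 21 days, in triplicate. Discs stained with Lugol's and tumors counted. Percent inhibition calculated against the negative control.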

[13] = system: Agrobacterium tumefaciens; experiment: Antitumor activity against Agrobacterium tumefaciens -induced tumor at 100 ug/ml after 21 days by potato disc bioassay technique; format: functional; in short: as §3
[14] = system: Agrobacterium tumefaciens; experiment: Antitumor activity against Agrobacterium tumefaciens -induced tumor at 10 ug/ml after 21 days by potato disc bioassay technique; format: functional; in short: as §3

Molecule C=CC1=C(C(=O)O)N2C(=O)[C@@H](NC(=O)/C(=N\OCC(=O)O)c3csc(N)n3)[C@H]2SC1 [CEFIXIME] has a zone of inhibition at 40000 µg/mL [1] of 24 mm, a zone of inhibition at 40000 µg/mL [2] of 26 mm and a zone of inhibition at 40000 µg/mL [3] of 10 mm. It also gave a zone of inhibition at 40000 µg/mL [4] of 26 mm, a zone of inhibition at 40000 µg/mL [5] of 13 mm and a zone of inhibition at 40000 µg/mL [6] of 25 mm.
In the case of COc1cccc2c1C(=O)c1c(O)c3c(c(O)c1C2=O)C[C@@](O)(C(=O)CO)C[C@@H]3O[C@H]1C[C@H](N)[C@H](O)[C@H](C)O1 [DOXORUBICIN], the LC50 [7] is reported as 0.434 µg/mL (≈ 0.798 µM).
For CC[C@H]1OC(=O)[C@H](C)[C@@H](O[C@H]2C[C@@](C)(OC)[C@@H](O)[C@H](C)O2)[C@H](C)[C@@H](O[C@@H]2O[C@H](C)C[C@H](N(C)C)[C@H]2O)[C@](C)(O)C[C@@H](C)/C(=N\OCOCCOC)[C@H](C)[C@@H](O)[C@]1(C)O [ROXITHROMYCIN], the zone of inhibition at 40000 µg/mL [1] was 14 mm, the zone of inhibition at 40000 µg/mL [2] was 14 mm and the zone of inhibition at 40000 µg/mL [3] was 12 mm. It also gave a zone of inhibition at 40000 µg/mL [4] of 16 mm, a zone of inhibition at 40000 µg/mL [5] of 19 mm and a zone of inhibition at 40000 µg/mL [6] of 10 mm.
CN(C/C=C/C#CC(C)(C)C)Cc1cccc2ccccc12 [TERBINAFINE] gave a zone of inhibition at 40000 µg/mL [8] of 35 mm, a zone of inhibition at 40000 µg/mL [9] of 35 mm and a zone of inhibition at 40000 µg/mL [10] of 35 mm. For the same molecule, the zone of inhibition at 40000 µg/mL [11] was 32 mm.
CC[C@]1(O)C[C@H]2CN(CCc3c([nH]c4ccccc34)[C@@](C(=O)OC)(c3cc4c(cc3OC)N(C=O)[C@H]3[C@@](O)(C(=O)OC)[C@H](OC(C)=O)[C@]5(CC)C=CCN6CC[C@]43[C@@H]65)C2)C1 [VINCRISTINE] was tested, and the Activity [12] was 100%, the Activity [13] was 100% and the Activity [14] was 100%.
